# A selection: hits, their analogues and other compounds. The true share with any hit is near 2%.
# Rpn11 block = Rpn11 (PSMD14) deubiquitinase inhibitors, primary screen, biochemical, fluorescence polarization, uHTS | inhibition, % at 20 µM | human 26S proteasome, Ub4-pepOG fluorescence polarization; 20S core pre-blocked with epoxomicin | 26S proteasome non-ATPase regulatory subunit 14 (Homo sapiens), O00487 | 360,000 compounds, 0.59% hits;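 active = inhibition at 20 µM, scaled to each plate's controls, above about 33%, limit read from the data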
# Target sequence (O00487 whole entry, looked up): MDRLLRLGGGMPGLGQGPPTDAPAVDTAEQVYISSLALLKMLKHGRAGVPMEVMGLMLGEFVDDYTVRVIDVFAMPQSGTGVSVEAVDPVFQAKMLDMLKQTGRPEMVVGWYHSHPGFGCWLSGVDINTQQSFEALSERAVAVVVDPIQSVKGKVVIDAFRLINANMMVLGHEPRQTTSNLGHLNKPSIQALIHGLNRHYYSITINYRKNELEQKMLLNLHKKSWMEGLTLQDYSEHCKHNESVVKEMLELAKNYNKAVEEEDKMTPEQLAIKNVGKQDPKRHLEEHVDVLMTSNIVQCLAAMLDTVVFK
# LMPTP block = LMPTP phosphatase inhibitors, primary screen, biochemical, fluorescence intensity, uHTS. Low molecular weight phosphotyrosine protein phosphatase (Homo sapiens), P24666. 360,000 compounds, 0.22% hits. inhibition, % at 20 µM. AID 651560, 2012. recombinant LMPTP-A, OMFP fluorogenic substrate;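 active = compounds that cut the enzyme signal by at least half of the control window in the single-dose screen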
# Target sequence (P24666 whole entry, looked up): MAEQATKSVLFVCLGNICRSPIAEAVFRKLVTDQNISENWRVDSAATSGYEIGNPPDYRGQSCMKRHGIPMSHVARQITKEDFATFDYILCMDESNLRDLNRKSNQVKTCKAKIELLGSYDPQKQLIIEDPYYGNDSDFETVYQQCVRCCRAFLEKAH
#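 Test system – LMPTP-A phosphatase enzyme · Quantity – 0.625 nM LMPTP-A final · Reagent – OMFP substrate, 400 µM final · Dosing – one test concentration per compound, 20 µM, with 3% DMSO overall · Timing – 50 min enzyme reaction at room temperature, protected from light · Detection – fluorescence intensity · Controls – substrate-only low control, DMSO enzyme-plus-substrate high control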
# STEP inh = STEP phosphatase inhibitors, primary screen, biochemical, fluorescence intensity, uHTS; recombinant STEP, OMFP fluorogenic substrate; Tyrosine-protein phosphatase non-receptor type 5 (Homo sapiens), P54829; 360,000 compounds, 0.25% hits; inhibition, % at 20 µM; AID 588621, 2011;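 active = inhibition at 20 µM, scaled per plate between control wells, above about 37%, limit read from the data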
#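 Material: STEP (striatal-enriched tyrosine phosphatase) enzyme, cell-free | Medium: 50 mM Bis-Tris pH 6.0 with 2.5 mM DTT and 0.005% Tween 20 | Read-out: Percent inhibition scaled to no-enzyme and uninhibited-enzyme controls, plate-pattern corrected | Signal: Fluorescence read at 480 nm ex / 540 nm em | Times: 20 min reaction, room temperature, in the dark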
# Scp1 inh = Scp-1 phosphatase inhibitors, primary screen, biochemical, colorimetric, uHTS; Carboxy-terminal domain RNA polymerase II polypeptide A small phosphatase 1 (Homo …; Recombinant Scp1, phosphopeptide, malachite green phosphate absorbance; inhibition, % at 20 µM; 340,000 compounds, 0.88% hits; AID 493091, 2011;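 active = inhibition above about 50% at 20 µM, limit read from the data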
#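 assay system = SCP-1 phosphatase catalytic domain, residues 76-261 | buffer or medium = 50 mM Tris acetate pH 5.5, 0.005% Tween-20, 10 mM MgCl2 | incubation = enzyme reaction 45 min at room temperature, colour 5 min, stabilisation 30 min | signal = Phosphate-binding colour reagent, absorbance read at 630 nm | measure = % inhibition at 20 µM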
# DNMT1 inh = human DNMT1 methyltransferase inhibitors, primary screen, biochemical, molecular beacon, fluorescence, HinP1I cleavage, uHTS; inhibition (reported as % activation of signal), % at 10 µM; DNA (cytosine-5)-methyltransferase 1 (Homo sapiens), P26358; 360,000 compounds, 0.83% hits; in the data active = inhibition above about 50%
# Numbers stand for hits; – = inactive; · = no result shown.
SMILES,Rpn11 block,LMPTP block,STEP inh,Scp1 inh,DNMT1 inh
O=c1c2ccccc2sn1-c1ccccc1,–,–,–,65.4,–
CCOC(=O)c1sc(NC(=O)c2cc(-c3ccc(C)cc3)nc3ccccc23)c(C#N)c1C,–,–,–,–,–
COc1ccc(/C=C(/C#N)C(=O)Nc2ccccc2C)cc1C(=O)O,–,–,–,–,–
COc1cc(-c2noc(C)c2/C=C/c2ccc(C(=O)O)cc2)cc(OC)c1OC,–,–,–,–,60.6
Cc1ccccc1C(=O)NCCCc1ccccc1,–,–,–,–,–
CCn1cc(C(=O)NCc2ccc3c(c2)OCO3)c(=O)c2cc(F)c(N3CCN(C(=O)c4ccco4)CC3)cc21,–,53,–,–,–
COC(=O)C1CCN(S(=O)(=O)CCNC(=O)c2ccccc2)CC1,–,–,–,·,–
O=C(O)CCCN1C(=O)/C(=C\c2ccco2)SC1=S,–,–,–,–,57.7
Cc1ccc(-c2cc(C(=O)Nc3ccccn3)c3ccccc3n2)o1,–,–,–,57.9,60.9
Nc1c2c(=O)oc(-c3ccccc3)cc2nn1-c1ccccc1,–,–,–,–,–
Cc1cc(C)n2nc3nc(N4CCCCC4)nc(-c4ccco4)c3c2n1,–,–,–,–,53.9
CC1CCC2(CC1)NC(=O)N(CC(=O)Nc1ccc(F)cc1)C2=O (stereo unspecified),–,–,–,–,–
COC(=O)c1cc2c(n1S(=O)(=O)c1ccc(C)cc1)C(=O)C(=O)c1[nH]cc(C(=O)OCc3ccccc3)c1-2,–,–,–,–,81.5
C#CCn1cc(C=C2C(=O)c3ccccc3C2=O)c2ccccc21,–,–,–,–,60
O=C1c2ccccc2C(=O)C12OC2c1cccc2ccccc12 (stereo unspecified),–,–,–,–,58.3
CCn1c(C)[n+](Cc2ccccc2)c2ccc(Cl)cc21,–,–,–,–,–
CCCCN1C(=O)C(CC(=O)NC2CC2)CC(C(=O)N(CC)CC)=C1C (stereo unspecified),–,–,–,·,–
COc1ccc(NC(=O)CSc2nnc(C)n2C2CC2)cc1S(=O)(=O)N1CCOCC1,–,–,–,–,–
COC(=O)c1sc(NC(=O)c2cc(-c3ccccc3)nc3ccccc23)c(C#N)c1C,–,–,90.9,–,–
Cc1ccc(S(=O)(=O)/N=C2\C=C(Nc3cccc(C(=O)O)c3)C(=O)c3ccccc32)cc1,–,–,–,–,59.9
Cc1ccc(S(=O)(=O)NC(=O)C2(C)CCN2C(=O)Cc2cccs2)nc1 (stereo unspecified),–,–,–,·,–
CC(C)(C)C(=O)Nc1nc2c(s1)CN(Cc1ccccc1)CC2,–,–,–,–,–
COC(=O)[C@]12CCCCC=C1N(Cc1ccccc1)C(=O)[C@H](CC(=O)N1CCSCC1)C2,·,–,·,·,·
FC(F)(F)C1=Nc2cccc3cccc(c23)N1,–,87,–,–,108
C=CCn1c(O)c2ccc(C(=O)N=NC(=O)c3ccc(F)cc3)cc2c1O,–,–,–,–,–
SMILES,Rpn11 block,LMPTP block,STEP inh,Scp1 inh,DNMT1 inh
Cc1cccc(OCC(=O)Nc2ccc(C(=O)Nc3ccccc3C(=O)O)cc2)c1,–,–,–,·,–
C#CCOCCOCCOCCNc1nc(N2CCN(C(=O)CCCCCCCCCCNC(=O)Cn3cc(CCCCCN)nn3)CC2)nc(N2CCN(C(=O)CCCCCCCCCCNC(=O)[C@H]([C@@H](C)CC)n3cc(CCCCN=C(N)N)nn3)CC2)n1,41,–,–,–,–
CC(CCCN1CCCC1)Nc1ccnc2cc(Cl)ccc12 (stereo unspecified),–,76.2,–,–,–
O=C(CSc1nnc2ccc(-c3ccco3)nn12)Nc1ccccc1F,–,52.9,–,–,–
CCn1cc(C(=O)O)c(=O)c2cc(F)c(N3CCN(C(=S)Nc4ccc(OC)cc4)CC3)cc21,–,59,–,–,–
CCN(CC)CCNc1ccc(C)c2sc3ccc(O)cc3c(=O)c12,–,–,–,–,53.8
CN(C)C(=O)c1ccc(NC(=O)COc2cccc3c2OC(C)(C)C3)cc1,–,–,–,–,–
O=C1NC[C@H](CCCCN2CCN(CCc3ccc(O)cc3)C(=O)C2=O)N(CCC2CCCCC2)C1=O,·,–,·,·,·
CC(NC(=O)CCNS(=O)(=O)c1cccc2nonc12)c1ccccc1 (stereo unspecified),–,–,–,–,–
O=C(N/N=C/c1cccc([N+](=O)[O-])c1)C1COc2ccccc2O1 (stereo unspecified),–,–,–,–,–
CCOC(=O)c1cccc(NC(=S)N2CCN(c3ncc4c(=O)c(C(=O)O)cn(CC)c4n3)CC2)c1,–,70,–,–,–
COc1cccc2cc(C(=O)NC(C)c3ccccc3)c(=O)oc12 (stereo unspecified),–,–,–,–,–
CCOC(=O)C1(CCOc2ccccc2)CCN(Cc2cc(OC)c3c(c2)OCO3)CC1,–,–,–,–,–
Cc1cccc(NC(=O)CSc2nc(N)c(NC(=O)c3cccs3)c(=O)[nH]2)c1C,–,–,–,–,–
O=c1c2ccccc2[nH]c2ccc(O)cc12,–,–,–,60.9,–
CN(C)S(=O)(=O)c1cccc(-n2sc3ccccc3c2=O)c1,–,–,–,99.2,–
COc1cc2c(cc1[N+](=O)[O-])-c1ccc([N+](=O)[O-])cc1C2=NO,–,–,–,·,–
COCCn1c(SCC(=O)N(C)c2ccccc2)nc2c([nH]c3ccccc32)c1=O,–,–,–,–,–
O=C(Nc1ccc(F)cc1)C(c1cccc(F)c1)N1CCN(c2ccncc2)CC1 (stereo unspecified),·,–,·,·,·
O=C(NCCc1ccccc1)c1ccc2nc(-c3ccco3)c(-c3ccco3)nc2c1,–,58.7,–,77.4,104.6
O=C(Nc1cccc(-c2cnc3ccccc3n2)c1)c1cccc(NC(=O)c2ccco2)c1,73.7,–,–,–,–
O=C(O)C1C2C=CC(O2)C1C(=O)NCCC1=CCCCC1 (stereo unspecified),–,–,–,–,53
O=c1[nH]c(Nc2ccccc2Cl)cc2ccccc12,–,–,–,–,85.4
Nc1nonc1-n1nnc(C(=O)N/N=C/c2cc(Cl)ccc2O)c1CN1CCCCCC1,–,–,–,·,50.0
C/C(N)=C(/C#N)C(=O)CSc1nnc(Nc2c(C)cccc2C)s1,–,–,–,70,–
CCCCn1c(N)c(N(CC(C)C)C(=O)c2c(-c3ccccc3)noc2C)c(=O)[nH]c1=O,–,–,–,–,–
